The values that follow come from ChEMBL document CHEMBL3596186, “Synthesis and biological evaluation of diarylthiazole derivatives as antimitotic and antivascular agents with potent antitumor activity” (Bioorg Med Chem, 2015).

The structures appear in SMILES notation. Calls of active or inactive are those of the source. The calls are words filed in the database; no cut-off is given here.

Broadly, the IC50 is the concentration that inhibits the measured activity by half. Low readings indicate inhibition by little substance, high ones a need for much substance.

The subject of series [1] is HepG2. As to the kind of experiment: Cell cycle arrest in human HepG2 cells assessed as accumulation at G2/M phase at 0.2 uM after 24 hrs by flow cytometry (reference value: 11.29%). In kind it is functional.
In series [2] the test system is HepG2. As to the kind of experiment: Induction of apoptosis in human HepG2 cells assessed as necrotic cells at 0.5 uM after 24 hrs by annexin V/propidium iodide staining-based flow cytometry (reference value: 1.59%). It is filed as functional.
For series [3], the system named is HepG2. As to the kind of experiment: Induction of apoptosis in human HepG2 cells assessed as late apoptotic cells at 1 uM after 24 hrs by annexin V/propidium iodide staining-based flow cytometry (reference value: 3.74%). In kind it is functional. A general note: A flow cytometer gives signals particle by particle.
The subject of series [4] is HepG2. As to the kind of experiment: Induction of apoptosis in human HepG2 cells assessed as viable cells at 0.2 uM after 48 hrs by annexin V/propidium iodide staining-based flow cytometry (reference value: 89.8%). It is filed as functional. As to conditions: HepG2, 48 h, read-out: Activity.
For series [5], the system named is HepG2. As to the kind of experiment: Induction of apoptosis in human HepG2 cells assessed as early apoptotic cells at 0.5 uM after 48 hrs by annexin V/propidium iodide staining-based flow cytometry (reference value: 0.87%). It is filed as functional.
Series [6] concerns HepG2. The series can be described thus: Induction of apoptosis in human HepG2 cells assessed as late apoptotic cells at 0.5 uM after 48 hrs by annexin V/propidium iodide staining-based flow cytometry (reference value: 3.74%). It is filed as functional.
The subject of series [7] is HepG2. The series can be described thus: Induction of apoptosis in human HepG2 cells assessed as viable cells at 0.5 uM after 48 hrs by annexin V/propidium iodide staining-based flow cytometry (reference value: 89.8%). It is filed as functional. Particulars: HepG2, 48 h, read-out: Activity.
For series [8], the system named is HepG2. The series can be described thus: Induction of apoptosis in human HepG2 cells assessed as late apoptotic cells at 1 uM after 48 hrs by annexin V/propidium iodide staining-based flow cytometry (reference value: 3.74%). It is filed as functional.
The test system of series [9] is HepG2. The series can be described thus: Induction of apoptosis in human HepG2 cells assessed as viable cells at 1 uM after 48 hrs by annexin V/propidium iodide staining-based flow cytometry (reference value: 89.8%). In kind it is functional. Particulars: HepG2, 48 h, read-out: Activity.
The test system of series [10] is HepG2. The series can be described thus: Antimitotic activity in human HepG2 cells assessed as inhibition of microtubule formation at 0.2 uM after 24 hrs by DAPI staining-based immmunofluorescence assay. In kind it is functional, cell-based. In short, it runs like this: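 HepG2 cells seeded in 6-well plates and treated with compound. Fixed in 4% paraformaldehyde, permeabilized with 0.5% Triton X-100 in PBS, blocked 30 min in 5% goat serum at room temperature. Stained with monoclonal anti-α-tubulin 1 h at room temperature, then fluorescent secondary antibody, nuclei labelled with DAPI. Viewed by fluorescence microscopy.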

Series [11] concerns HUVEC. The series can be described thus: Antivascular activity against HUVEC assessed as inhibition of tube formation at 125 to 500 nM after 8 hrs by Matrigel assay. As to conditions: Homo sapiens. It is filed as functional, cell-based. In short, it runs like this: (§1)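 Wells of prechilled plates coated with Matrigel and solidified 45 min at 37 °C. HUVECs (1 × 10^4) in EBM-2 containing compound (125-500 nM) seeded onto the gel and incubated 8 h at 37 °C. Capillary networks photographed at 100×; tubule numbers and line lengths counted manually.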

The test system of series [12] is HUVEC. As to the kind of experiment: Antivascular activity against HUVEC assessed as inhibition of tube formation after 8 hrs by Matrigel assay. Particulars: Homo sapiens. It is filed as functional, cell-based. The method in brief: as §1
Series [13] deals with HCT-116. As to the kind of experiment: Antitumor activity against human HCT116 cells xenografted in Balb/c athymic nude mouse assessed as tumor growth inhibition at 20 mg/kg, ip administered daily after 42 days. It is filed as functional. As to conditions: HCT-116, ip, 1008 h, read-out: TGI. The method in brief:
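Female Balb/C athymic nude mice, 5-6 weeks old, implanted s.c. in the right flank with HCT116 cells in 100 µL HBSS. Tumor volume (π/6 × L × W²) and body weight measured every 2 days. Inhibition = (1 − treated/control tumor weight) × 100%.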
(In general: Xenograft models place foreign cells or tissue in a host animal.)

Series [14] deals with Mus musculus. As to the kind of experiment: Toxicity in Balb/c athymic nude mouse xenografted with human HCT116 cells assessed as loss in body weight at 20 to 50 mg/kg, ip administered daily. As to conditions: in vivo. In kind it is organism-based, HCT-116. In short, it runs like this: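 Female Balb/C athymic nude mice, 5-6 weeks old, implanted s.c. in the right flank with cells in HBSS. Once tumours reached about 100 mm3, mice were randomized (6 per group) to vehicle, 5-FU 10 mg/kg, or test agent 20 or 50 mg/kg i.p. daily. Body weight was recorded every two days.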

Series [15] deals with Mus musculus. As to the kind of experiment: Toxicity in Balb/c athymic nude mouse xenografted with human SKOV3 cells assessed as change in feeding and animal behavior at 20 to 50 mg/kg, ip administered daily. As to conditions: in vivo. In kind it is organism-based, SK-OV-3.
Series [16] deals with HepG2. As to the kind of experiment: Antiproliferative activity against human HepG2 cells after 48 hrs by MTT assay. As to conditions: HepG2, 48 h. It is filed as functional, cell-based. The method in brief: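 HCT116, HepG2, SMMC-7721, SK-OV-3 and A2780s grown in DMEM; A549 and MCF-7 in RPMI-1640; all with 10% FBS and penicillin/streptomycin at 37 °C, 5% CO2. Log-phase cells at 40,000-50,000 cells/mL treated with graded concentrations for 48 h. MTT 3 h, DMSO solubilization, A570. IC50 from percent growth versus untreated control; mean ± SEM of ≥3 independent dose-response experiments.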
On the technique in general: Tetrazolium dyes change colour on reduction, which living cells bring about.

Series [17] concerns A549. As to the kind of experiment: Resistance ratio, ratio of IC50 for human taxol-resistant A549 cells to IC50 for human A549 cells. It is filed as functional. The method in brief:
(§2)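 MTT assay: log-phase cells at 40,000-50,000 cells/mL in RPMI-1640 with 10% FBS, exposed to graded concentrations for 48 h, then MTT 3 h, DMSO solubilization, absorbance at 570 nm. IC50 from growth versus untreated control, at least three independent experiments. Ratio = resistant-line IC50 / parental-line IC50.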

Series [18] can be described thus: Antiproliferative activity against human doxorubicin-resistant MCF7 cells after 48 hrs by MTT assay. It is filed as functional, cell-based. As to conditions: MCF7, 48 h. The method in brief: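 MCF-7/ADR (doxorubicin-resistant) and A549/T (taxol-resistant) cells in RPMI-1640 with 10% FBS and penicillin/streptomycin. Log-phase cells at 40,000-50,000 cells/mL exposed to graded concentrations for 48 h. MTT 3 h, DMSO solubilization, absorbance 570 nm. IC50 from percent growth versus untreated control; mean ± SEM of ≥3 independent experiments.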

For series [19], the system named is MCF7. The series can be described thus: Resistance ratio, ratio of IC50 for human doxorubicin-resistant MCF7 cells to IC50 for human MCF7 cells. It is filed as functional. The method in brief: as §2
Series [20] concerns HCT-116. As to the kind of experiment: Cell cycle arrest in human HCT116 cells assessed as accumulation at G1 phase at 1 uM after 24 hrs by flow cytometry (reference value: 53.98%). It is filed as functional.
Series [21] relates to HCT-116. As to the kind of experiment: Cell cycle arrest in human HCT116 cells assessed as accumulation at G2/M phase at 0.5 uM after 24 hrs by flow cytometry (reference value: 20.36%). In kind it is functional.
The test system of series [22] is HCT-116. The series can be described thus: Induction of apoptosis in human HCT116 cells assessed as necrotic cells at 0.5 uM after 48 hrs by annexin V/propidium iodide staining-based flow cytometry (reference value: 3.49%). It is filed as functional.
Series [23] has as its system HCT-116. The series can be described thus: Induction of apoptosis in human HCT116 cells assessed as early apoptotic cells at 1 uM after 48 hrs by annexin V/propidium iodide staining-based flow cytometry (reference value: 2.83%). It is filed as functional. In short, it runs like this: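 HCT116 cells treated with compound or DMSO for 24 or 48 h, trypsinized, washed twice in PBS and dual-stained with annexin-V and PI. Analysed by flow cytometry: early apoptotic cells scored as annexin-V+/PI−, late apoptotic cells as annexin-V+/PI+.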

Series [24] deals with HCT-116. As to the kind of experiment: Induction of apoptosis in human HCT116 cells assessed as late apoptotic cells at 1 uM after 48 hrs by annexin V/propidium iodide staining-based flow cytometry (reference value: 1.71%). It is filed as functional.

For `CCOc1ccc(-c2nc(N)sc2-c2cc(OC)c(OC)c(OC)c2)cc1`, the Activity in [1] is 19.56%; in [2], 0.81%; in series [3], 8.34%; in [5] it was 65.3%; in [6], 4.38%; in series [8], 2.67%. Also, the Activity entry in series [12] was “Dose-dependent effect”; in series [14], “Toxic”; in series [15] it was “Non-toxic”; in series [20] it was 13.06%; in series [21], 68.04%; in [22] it was 4.36%. For the same molecule, the Activity is 43.1% in [23] and 32.6% in [24]. Besides, the viability at 0.2 µM in series [4] came out at 28.5%. For the same molecule, the viability at 0.5 µM in series [7] is 29.6%. Also, the viability at 1 µM in [9] stood at 25.9%. The outcome in series [10] and in series [11] was Active. In series [13], the inhibition in vivo at 20 mg/kg amounted to 49.5%. Also, the figures for the IC50 in series [16] and in series [18] were 26.4 nM and 190 nM, respectively. Moreover, the “Ratio IC50” value in series [17] is given as 0.51; in series [19] it was 1.9.
